Assay [1] deals with Rhizoctonia solani. The experiment in a line: Antifungal activity against Rhizoctonia solani AG-4 assessed as inhibition of colony size at 10 ppm at 27 degC measured after 48 hr. It counts as functional. The conditions noted are these: AG-4, 48 h. The essentials: (§1)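 R. solani AG-4 RST-04 was kept on PDA slants. Samples were dissolved in distilled water, with distilled water as the control. Growth was on PDA plates at 27 °C for 48 h. Colony size was measured as mean ± SE (n = 8). Inhibition % = [(control colony size − treatment colony size)/control colony size] × 100. Groups were compared by Duncan's multiple-range test (p = 0.05).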

The subject of assay [2] is Rhizoctonia solani. The experiment in a line: Antifungal activity against Rhizoctonia solani AG-4 assessed as inhibition of colony size at 100 ppm at 27 degC measured after 48 hr. The conditions noted are these: AG-4, 48 h. Type of assay: functional. The method, boiled down:
as §1

Assay [3] relates to Rhizoctonia solani. The experiment in a line: Antifungal activity against Rhizoctonia solani AG-4 assessed as inhibition of colony size at 60 ppm at 27 degC measured after 48 hr. It counts as functional. The conditions noted are these: AG-4, 48 h. The method, boiled down:
as §1

Assay [4] deals with Rhizoctonia solani. The assay can be described thus: Antifungal activity against Rhizoctonia solani AG-4 assessed as inhibition of mycelial growth at 27 degC measured after 48 hr. It counts as functional, organism-based.
In assay [5] the test system is Rhizoctonia solani. The assay can be described thus: Antifungal activity against Rhizoctonia solani AG-4 assessed as inhibition of colony size at 30 ppm at 27 degC measured after 48 hr. Type of assay: functional. The conditions noted are these: AG-4, 48 h. The essentials:
as §1

For assay [6], the system named is Rhizoctonia solani. The experiment in a line: Antifungal activity against Rhizoctonia solani AG-4 assessed as inhibition of colony size at 125 ppm at 27 degC measured after 48 hr. Type of assay: functional. The conditions noted are these: AG-4, 48 h. The essentials:
as §1

Assay [7] concerns Rhizoctonia solani. The experiment in a line: Antifungal activity against Rhizoctonia solani AG-4 assessed as inhibition of colony size at 2.5 ppm at 27 degC measured after 48 hr. Type of assay: functional. The conditions noted are these: AG-4, 48 h. The method, boiled down: (§2)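 R. solani AG-4 RST-04 was grown on potato dextrose agar plates at 27 °C for 48 h, with the reference fungicide tested across 0.25-250 ppm. Samples were dissolved in distilled water, and plates given distilled water alone served as control. Colony size was read as the mean of n = 8. Inhibition (%) = [(control colony size − treated colony size)/control colony size] × 100.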

The test system of assay [8] is Rhizoctonia solani. The experiment in a line: Antifungal activity against Rhizoctonia solani AG-4 assessed as inhibition of colony size at 25 ppm at 27 degC measured after 48 hr. The conditions noted are these: AG-4, 48 h. Type of assay: functional. The method, boiled down:
as §2

Assay [9] concerns Rhizoctonia solani. The experiment in a line: Antifungal activity against Rhizoctonia solani AG-4 assessed as inhibition of colony size at 250 ppm at 27 degC measured after 48 hr. Type of assay: functional. The conditions noted are these: AG-4, 48 h. The essentials: as §2
Assay [10] relates to Rhizoctonia solani. The experiment in a line: Antifungal activity against Rhizoctonia solani AG-4 assessed as inhibition of colony size at 0.25 ppm at 27 degC measured after 48 hr. The conditions noted are these: AG-4, 48 h. It counts as functional. The essentials: as §2

Data on 4 compounds can be found in ChEMBL document CHEMBL3046220, “Bioactive saponin from tea seed pomace with inhibitory effects against Rhizoctonia solani” (J Agric Food Chem, 2010).

For orientation: inhibition means the change of the read-out against control, counted positive when it falls. In the case of `C/C=C(/C)C(=O)O[C@H]1CC(C)(C)C[C@H]2C3=CC[C@@H]4[C@@]5(C)CC[C@H](O[C@@H]6O[C@H](C(=O)O)[C@@H](O)[C@H](O[C@@H]7OC[C@H](O)[C@H](O)[C@H]7O[C@@H]7O[C@H](CO)[C@@H](O)[C@H](O)[C@H]7O)[C@H]6O[C@@H]6O[C@H](CO)[C@H](O)[C@H](O)[C@H]6O)[C@@](C)(C=O)[C@@H]5CC[C@@]4(C)[C@]3(C)C[C@@H](O)[C@@]12CO` [CAMELLIASAPONIN B1], in assay [1], the inhibition at 10 ppm came out at 6.43%. Also, in assay [2], the inhibition at 100 ppm came to 63.4%. Further, the inhibition at 60 ppm in assay [3] stood at 56.5%. Further, in [4], the IC50 was determined as 55.7 ppm. In addition, the inhibition at 30 ppm in [5] worked out at 46.8%.

On to `C[C@@H]1O[C@@H](OC[C@H]2O[C@@H](Oc3c(-c4ccc(O)cc4)oc4cc(O)cc(O)c4c3=O)[C@H](O[C@@H]3O[C@H](CO)[C@H](O)[C@H](O)[C@H]3O)[C@@H](O)[C@@H]2O)[C@H](O)[C@H](O)[C@H]1O` [CAMELLIASIDE A], for which the IC50 in assay [4] is recorded as above 125 ppm. In addition, the inhibition at 125 ppm in assay [6] is -14.7%.

`C[C@@H]1O[C@@H](OC[C@H]2O[C@@H](Oc3c(-c4ccc(O)cc4)oc4cc(O)cc(O)c4c3=O)[C@H](O[C@@H]3OC[C@@H](O)[C@H](O)[C@H]3O)[C@@H](O)[C@@H]2O)[C@H](O)[C@H](O)[C@H]1O` [CAMELLIASIDE B]: the IC50 in assay [4] is above 125 ppm. Besides, the inhibition at 125 ppm in assay [6] was -14.5%.

Consider `O=C(Nc1ccccc1)N(Cc1ccc(Cl)cc1)C1CCCC1` [PENCYCURON], for which, in assay [7], the inhibition at 2.5 ppm was 73.6%. Further, in assay [4], the IC50 is below 0.25 ppm. In addition, the inhibition at 25 ppm in assay [8] was found to be 83.9%. Also, in [9], the inhibition at 250 ppm was 81.9%. Besides, the inhibition at 0.25 ppm in [10] was found to be 66.6%.
